In ChEMBL document CHEMBL3813689, “Discovery of Potent Benzofuran-Derived Diapophytoene Desaturase (CrtN) Inhibitors with Enhanced Oral Bioavailability for the Treatment of Methicillin-Resistant Staphylococcus aureus (MRSA) Infections” (J Med Chem, 2016):

Experiments:
Staphylococcus aureus [1] = assay: Sensitization of methicillin-resistant Staphylococcus aureus Mu50 to H2O2 assessed as bacterial survival at 1 uM measured after 24 hrs (reference value: 25.3%); format: functional; conditions: Mu50, 24 h
[2] = biological target: T1, 4,4'-diapophytoene desaturase (4,4'-diaponeurosporene-forming) (Staphylococcus aureus (strain Newman), UniProt O07855); assay: Inhibition of Staphylococcus aureus Newman 6His-tagged CrtN expressed in Escherichia coli BL21(DE3) using diapophytoene as substrate assessed as pigment formation after overnight incubation by spectrophotometric method; design: species or system Staphylococcus aureus subsp. aureus str. Newman
T1 sequence (O07855 whole entry): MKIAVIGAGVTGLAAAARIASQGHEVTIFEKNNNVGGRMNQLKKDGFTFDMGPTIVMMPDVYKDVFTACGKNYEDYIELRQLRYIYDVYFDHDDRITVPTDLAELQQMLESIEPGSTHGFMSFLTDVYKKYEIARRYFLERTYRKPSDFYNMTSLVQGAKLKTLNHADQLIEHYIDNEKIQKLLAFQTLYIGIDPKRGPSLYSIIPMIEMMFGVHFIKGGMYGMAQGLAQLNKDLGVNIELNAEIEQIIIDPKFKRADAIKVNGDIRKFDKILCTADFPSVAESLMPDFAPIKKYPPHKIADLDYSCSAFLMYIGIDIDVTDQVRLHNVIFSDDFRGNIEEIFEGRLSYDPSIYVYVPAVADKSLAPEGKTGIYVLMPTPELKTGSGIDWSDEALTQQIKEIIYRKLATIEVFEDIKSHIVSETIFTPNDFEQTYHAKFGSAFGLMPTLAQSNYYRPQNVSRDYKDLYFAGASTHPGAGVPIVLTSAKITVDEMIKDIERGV
Procedure, shortened: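 Lysate of E. coli BL21(DE3) expressing 6His-CrtN (IPTG 0.5 mM, 16 °C overnight), ~1.41 mg CrtN per reaction, with diapophytoene–phosphatidylcholine emulsion in 0.02 M HEPES pH 7.5 plus FAD. Anaerobic via glucose oxidase 20 U/mL, catalase 20000 U/mL, glucose 2 mM (final). Started with lysate, overnight at 37 °C; triplicate.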

Staphylococcus aureus [3] = assay: Suppression in growth of methicillin-resistant Staphylococcus aureus USA400 MW2 at 0.05 mM measured after overnight incubation by spectrophotometric method; format: organism-based; conditions: 50 µM
Procedure, shortened: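 Compound from 20 mM DMSO stock diluted in TSB to final 0.2 or 0.05 mM; DMSO growth controls; paraffin overlay. Overnight cultures inoculated to final OD600 ≈ 0.05; incubated at 37 °C overnight with OD600 read every 30 min.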

Staphylococcus aureus [4] = assay: Sensitization of methicillin-resistant Staphylococcus aureus Mu50 to immune clearance in human whole blood assessed as reduction in bacterial survival at 1 uM measured after 24 hrs relative to control; format: functional
Procedure, shortened: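 Overnight cultures spun down and resuspended in sterile PBS at 1 × 10^7 CFU/mL. 40 µL mixed with 360 µL fresh whole blood from a healthy human volunteer, giving 1 × 10^6 CFU/mL. Incubated 6 h at 37 °C. Surviving CFU counted by plating dilutions on TSA.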

Staphylococcus aureus [5] = assay: Sensitization of methicillin-resistant Staphylococcus aureus USA300 LAC to H2O2 assessed as reduction in bacterial survival at 1 uM measured after 24 hrs relative to control; format: functional
Procedure, shortened: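 Strains grown 24 h in TSB with or without inhibitor, washed twice in PBS, then diluted to 4 × 10^6 CFU per 250 µL reaction. H2O2 added to a final 1.5%. Tubes sealed and held 30 min at 37 °C. Reaction stopped with 1000 U/mL catalase. Survivors counted as CFU by serial dilution on TSA plates and compared with untreated (mock) bacteria.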

[6] = system: Trichophyton mentagrophytes; assay: Antifungal activity against Trichophyton mentagrophytes measured after 7 days by serial dilution method; format: functional
Procedure, shortened: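 Broth serial dilution MIC per NCCLS in RPMI 1640 buffered with 0.165 M MOPS; compounds in DMSO diluted in medium. Dermatophytes incubated at 28 °C, read at 7 days. MIC taken as lowest concentration giving ≥80% growth inhibition versus control (turbidity).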

With `CN(C/C=C/c1ccc(C(F)(F)F)cc1)Cc1cccc2ccoc12.Cl` the survival at 1 µM (Staphylococcus aureus [1]) was 4.3%, the IC50 [2] was 339 nM and the Activity (Staphylococcus aureus [3]) was “Non-toxic”. For the same compound, the “fold change (FC)” value (Staphylococcus aureus [4]) was 5, the “fold change (FC)” value (Staphylococcus aureus [5]) was 20 and the “MIC=<80” value [6] was >64 µg/mL.
